# Source: PubChem
# Only some compounds are listed: those with a hit (about 3.5% of all), similar ones and a draw of the others.
# MrgX1 allo act: human MrgX1 positive allosteric modulation, primary screen | actives 0.63% (n = 310,000) | B-score at 10 µM | MrgX1-HEK293, Fluo-4 calcium flux, FDSS; active compounds read high | AID 588675;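 active = plate-corrected calcium response at least 3 library SD above typical, normal starting fluorescence, not activating the receptor alone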;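 also: compound read alongside a low EC10 to EC30 dose of BAM8-22 agonist; peak minus trough fluorescence over baseline measured at the second addition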
# MrgX1 agonist: agonists of human MrgX1 receptor; Q96LB2; MrgX1-HEK293 cells, Fluo-4 calcium fluorescence, agonist mode; active compounds read high; B-score at 10 µM; actives 0.44% (n = 310,000);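 active = calcium response B-score plate-corrected fluorescence ratio at least 3 library SD, with starting fluorescence B-score inside 5 SD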
#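 Material: MrgX1-expressing HEK293 cells / Dosing: compound as first of three additions / Incubation: overnight seeding, then 1 h dark dye loading / Signal: Fluo-4 NW calcium fluorescence / Evaluation: B-scored fluorescence response ratio / Benchmarks: positive and negative control wells on each plate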
# RGS4 block: human RGS4 inhibition; P49798; B-score at 10 µM; HEK293 M3R/RGS4 inducible, Fluo-4 calcium flux; active compounds read high; triggered by carbachol at its EC20; actives 0.45% (n = 310,000);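 active = B-score, a plate-corrected calcium signal, over three deviations above library mean, with baseline fluorescence within five deviations of library mean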;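 also: RGS4 expression induced by doxycycline in cells with stable M3 receptor; B-score is computed from the integrated fluorescence ratio over baseline after carbachol; higher B-score means a larger calcium signal and so more RGS4 inhibition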
# Target sequence (P49798 whole entry, looked up): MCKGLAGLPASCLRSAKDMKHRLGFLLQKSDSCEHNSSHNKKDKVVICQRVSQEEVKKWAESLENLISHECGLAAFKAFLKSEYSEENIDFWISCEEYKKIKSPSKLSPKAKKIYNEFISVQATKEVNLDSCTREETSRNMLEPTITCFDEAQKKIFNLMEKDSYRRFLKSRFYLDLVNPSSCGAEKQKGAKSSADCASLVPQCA
# RGS4 pot: potentiators or activators of RGS4; HEK293 M3R/inducible RGS4, carbachol calcium flux Fluo4; active compounds read low; B-score at 10 µM; actives 0.92% (n = 310,000); AID 463111;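 active = B-score of the integrated calcium signal more than 4 SD below the library mean, with starting fluorescence not abnormally high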;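 also: negative B-score means reduced calcium response which marks RGS4 activation or potentiation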
#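 Material: Inducible-RGS4 HEK293 cells carrying M3 receptor; also added: carbachol at ECmax as muscarinic agonist stimulus; incubation: compound preincubation 20 min at room temperature before agonist; signal: Fluo4-AM (2 µM) calcium-flux fluorescence, kinetic read; measure: integrated calcium ratio converted to B score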
# MrgX1 antagonist: blocks BAM8-22 activation of human MrgX1 receptor; actives 1.3% (n = 310,000); Q96LB2; B-score at 10 µM; MRGX1-HEK293 calcium flux, Fluo-4, BAM8-22 antagonism; active compounds read low; AID 588676;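 active = calcium-response B-score plate-corrected more than 3 library SD below zero, starting fluorescence within 5 deviations, no agonist response on first addition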;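 also: peak minus trough fluorescence over baseline after final BAM8-22 challenge near maximal dose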
# RGS4 inh valid: validation of RGS4 inhibitors; AID 492999; shares compounds with RGS4 block; HEK293 M3R/RGS4, carbachol calcium Fluo-4 fluorescence; carbachol added at its EC20; 0 = buffer wells, 100 = carbachol control; calcium response, % at 10 µM; actives 65% (n = 1,700);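 active = duplicate-averaged calcium response above the buffer-only control mean plus 5 SD of those controls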;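 also: integrated fluorescence ratio F max minus min over baseline F0; higher response in RGS4-induced cells means RGS4 inhibition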
# M3R Ca ctr: non-induced cell nonspecific activity of RGS4 inhibitors; shares compounds with RGS4 block; HEK293 M3R non-induced, carbachol calcium Fluo-4; submaximal (EC20) carbachol stimulus; buffer wells 0%, carbachol control wells 100%; activity (percent), % at 10 µM; actives 20% (n = 1,900); call rule not given here;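 also: RGS4 induction absent so cells express M3R without RGS4; higher means more calcium signal and flags a non-specific hit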
# M3R basal Ca ctr: second RGS4 inhibitor counter-screen in uninduced cells lacking carbachol | shares compounds with RGS4 block | HEK293 M3R/RGS4 non-induced, Fluo-4 calcium, no carbachol; normalised: buffer wells 0%, carbachol wells 100% | calcium response (agonist-mode artifact), % at 10 µM | AID 493001 | actives 22% (n = 1,900);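 active = duplicate-averaged calcium rise in uninduced cells above buffer wells' mean plus 5 SD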
# The depositor's hits bear a star; i = inactive; . = not tested or not shown.
SMILES,MrgX1 allo act,MrgX1 agonist,RGS4 block,RGS4 pot,MrgX1 antagonist,RGS4 inh valid,M3R Ca ctr,M3R basal Ca ctr
O=[N+]([O-])c1cc(CS(=O)(=O)Oc2ccc(Cl)cc2)c(O)c([N+](=O)[O-])c1,i,i,i,i,i,.,.,.
COc1ccc(-c2sc3ccc(OC)cc3c2C#CCCO)cc1,i,i,i,i,i,i,i,i
CCOc1ccc(N(CC)C(=O)c2cn(CC)c(=O)c3cc(OC)c(OC)cc23)cc1,i,i,i,i,i,.,.,.
COc1cc(OC)c(OC)cc1CNC(=O)c1ccc(COc2ccccc2)cc1,i,i,i,i,i,.,.,.
O=C(CN(Cc1ccccc1)S(=O)(=O)c1ccccc1)N/N=C/c1ccc2c(c1)OCO2,i,i,i,i,i,.,i,i
CC1=NN(c2ccc(C(=O)O)cc2)C(=O)/C1=C\c1ccc(OC(=O)c2cccs2)cc1,i,i,13*,i,i,24%*,i,i
CCSc1nc2ccccc2n1C(=O)/C=C/c1ccc(OC)c(OC)c1,i,i,11*,i,i,12%*,i,i
CCCCCCCCCC(=O)N/N=C(\C)c1cccnc1,i,i,i,i,i,.,.,.
CC1=NN(c2ccc(C)cc2C)C(=O)C1C(c1cccc(O)c1)C1C(=O)N(c2ccc(C)cc2C)N=C1C (stereo unspecified),i,i,5.3*,i,i,14%*,50%*,i
CCOc1c(Br)cc(/C=C2\N=C(C)OC2=O)cc1Br,i,i,4.7*,i,i,66%*,37%*,i
COC(=O)c1cc(S(=O)(=O)N2CCN(c3cccc(Cl)c3)CC2)c[nH]1,i,i,i,i,i,.,.,.
Cc1nn(Cc2ccccc2)c(Cl)c1/C=C/C(=O)OCC(=O)NC(C)C(C)C (stereo unspecified),i,i,i,i,i,.,.,.
Cc1cc2cc(C(c3nnnn3C(C)(C)C)N(Cc3ccco3)CC3CCCO3)c(=O)[nH]c2cc1C (stereo unspecified),i,i,5.4*,i,i,18%*,i,i
COc1ccc(NS(=O)(=O)c2cn(C)nc2C)cc1,i,i,i,i,i,.,.,.
CCCCn1c(/N=C/c2ccc(N(C)C)cc2)nc2ccccc21,i,i,i,i,i,.,.,.
CCc1ccccc1N(C(=O)Cn1nnc2ccccc21)C(C(=O)NCCOC)c1ccco1 (stereo unspecified),i,i,i,i,i,.,.,.
Cc1cccc(N(Cc2ccccc2)C(=O)CSC(C)C(=O)Nc2cc(C)on2)c1 (stereo unspecified),i,i,i,i,i,.,.,.
O=C(CN1C(=O)NC2(CCCCCC2)C1=O)c1ccc(Cl)s1,i,i,i,i,i,.,.,.
COc1ccc(NC(=O)C(Cc2ccccc2)NC(=O)c2ccco2)cc1OC (stereo unspecified),i,i,i,i,i,.,.,.
Cc1ccc(NC(=S)N2CCC(NC(=O)c3ccco3)CC2)cc1C,i,i,i,i,i,.,.,.
Cc1ccc(NC(=O)Cn2c(=O)oc3ccccc32)c(C)c1,i,i,i,i,i,.,.,.
Cc1ccc(/C=C/C(=O)N2CC(C)CC(C)C2)o1 (stereo unspecified),i,i,19*,i,i,31%*,i,i
Cc1sc2ccccc2[n+]1CC(=O)c1ccccc1,i,i,i,i,i,.,.,.
Cc1ccc(CNC(=O)CCCC(=O)c2ccccc2)cc1,i,i,i,i,i,.,.,.
Nc1ncc(-c2ccccc2)c(-c2ccc(O)cc2O)n1,i,i,i,i,i,.,.,.
